The results in this text go back to ChEMBL document CHEMBL5120825, “The azulene scaffold from a medicinal chemist's perspective: Physicochemical and in vitro parameters relevant for drug discovery” (Eur J Med Chem, 2022).

Data set [1] in a line: Aqueous solubility of the compound at pH 6.8 incubated for 24 hrs under shaking condition by LC-UV analysis. The format is physicochemical. The settings on record: aqueous medium. Summed up:
(§1)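 The highest concentration tested was 250 μM, so results are capped at that level. Values are reported in µg/ml.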

Data set [2] can be described thus: Octanol-water partition coefficient, logD of the compound at pH 2 by HPLC analysis. The format is physicochemical.
Data set [3] is described as follows: Permeability of the compound at pH 7.4 by PAMPA assay. Format: ADME. The settings on record: read-out: permeability.
Data set [4] is described as follows: Aqueous solubility of the compound at pH 2.2 incubated for 24 hrs under shaking condition by LC-UV analysis. The settings on record: aqueous medium. Format: physicochemical. The procedure, abridged: as §1
Data set [5] is described as follows: Octanol-water partition coefficient, logD of the compound at pH 11 by HPLC analysis. The format is physicochemical.
The nature of data set [6]: Metabolic stability in human liver microsomes assessed as hepatic blood flow at 1 uM preincubated with compound followed by NADPH addition by LC-MS/MS analysis. Format: ADME, Microsome. The settings on record: read-out: QH. In general terms: Microsomes from liver hold many membrane-bound enzymes, among them those of drug oxidation.
The nature of data set [7]: Lipophilicity, logP of the compound. The settings on record: octanol/water. The format is physicochemical.
The nature of data set [8]: Aqueous solubility of the compound at pH 4.5 incubated for 24 hrs under shaking condition by LC-UV analysis. Format: physicochemical. The settings on record: aqueous medium. The procedure, abridged: as §1

Values after ≈ are worked out from the molar mass of the structure shown.

For orientation: solubility (thermodynamic) means solubility found after equilibrating the solid with the medium. Broadly, the logD is the decadic logarithm of the distribution of all forms, ionised or not, between an organic phase and buffer at a given pH. Broadly, the logP is the decadic logarithm of the partition coefficient of the neutral form, usually between octanol and water. As for `c1ccc2cc(CN3CCCCC3)ccc2c1`, the thermodynamic solubility at 24 h in data set [1] is 27 µg/mL (≈ 120 µM); in data set [4] it was 34 µg/mL (≈ 151 µM); in data set [8], 30 µg/mL (≈ 133 µM). Further, the results for the logD in data set [2] (read-out: logD) and in data set [5] (read-out: logD) were 0.9 and above 5.5, respectively. In data set [3], the Papp stood at 4.6 ×10⁻⁶ cm/s. Further, the hepatic extraction ratio at 1 µM in data set [6] came out at 0.72. In addition, in data set [7] (read-out: logP), the logP was above 5.5.

As for `COC(=O)c1ccc2c(C(=O)N(C)C)cn(C)c2c1`, the figures for the thermodynamic solubility at 24 h in data set [1], in data set [4] and in data set [8] were 49 µg/mL (≈ 188 µM), 50 µg/mL (≈ 192 µM) and above 52 µg/mL, respectively. The pH-dependent lipophilicity (logD) in data set [2] and in data set [5] was 1.9 each time. Moreover, in data set [3], the Papp amounted to 4.2 ×10⁻⁶ cm/s. In data set [6], the hepatic extraction ratio at 1 µM is 0.82. Further, the logP in data set [7] amounted to 1.4.

`O=C(NCc1cccnc1)c1ccc2ccc(C(=O)c3ccccc3)c-2cc1`: the thermodynamic solubility at 24 h in data set [1] was below 1 µg/mL; in data set [4], 70 µg/mL (≈ 191 µM); in data set [8], below 1 µg/mL. Moreover, the logD in data set [2] (read-out: logD) and in data set [5] (read-out: logD) was 1.4 in each case. Moreover, the Papp in data set [3] was determined as 2.4 ×10⁻⁶ cm/s. In addition, the hepatic extraction ratio at 1 µM in data set [6] was 0.46. Besides, the logP in data set [7] (read-out: logP) was determined as 3.

`CN(C)C(=O)Cc1ccc2ccn(C)c2c1`: the solubility (thermodynamic) at 24 h was above 53 µg/mL in data set [1], above 54 µg/mL in data set [4] and above 53 µg/mL in data set [8]. Besides, the logD in data set [2] (read-out: logD) is 1.9; in data set [5] (read-out: logD), 1.7. Besides, the Papp in data set [3] is 7.6 ×10⁻⁶ cm/s. Also, in data set [6], the hepatic extraction ratio at 1 µM is below 0.23. For the same compound, the logP in data set [7] (read-out: logP) turned out to be 1.7.

Take `O=C(NCc1cccnc1)c1ccc2[nH]cc(C(=O)c3ccccc3)c2c1`: the values for the thermodynamic solubility at 24 h in data set [1], in data set [4] and in data set [8] were below 1 µg/mL, above 79 µg/mL and 1 µg/mL (≈ 2.81 µM), respectively. Moreover, the logD in data set [2] (read-out: logD) and in data set [5] (read-out: logD) was 0.8 throughout. The Papp in data set [3] came out at 0.1 ×10⁻⁶ cm/s. The hepatic extraction ratio at 1 µM in data set [6] amounted to 0.56. Moreover, the lipophilicity (logP) in data set [7] (read-out: logP) is 1.4.

Consider `Cn1cc(C(=O)c2ccccc2)c2cc(C(=O)NCc3cccnc3)ccc21`, for which the thermodynamic solubility at 24 h in data set [1] is below 1 µg/mL; in data set [4], 81 µg/mL (≈ 219 µM); in data set [8] it was 3 µg/mL (≈ 8.12 µM). The logD in data set [2] (read-out: logD) and in data set [5] (read-out: logD) was 0.9 throughout. In data set [3], the Papp is 1.7 ×10⁻⁶ cm/s. The hepatic extraction ratio at 1 µM in data set [6] was below 0.23. Besides, the logP in data set [7] (read-out: logP) turned out to be 2.1.

With `O=C(Nc1cc2cccccc-2c1)c1cccnc1`, the results for the solubility (thermodynamic) at 24 h in data set [1], in data set [4] and in data set [8] were 2 µg/mL (≈ 8.06 µM), 43 µg/mL (≈ 173 µM) and 3 µg/mL (≈ 12.1 µM), respectively. Besides, the logD in data set [2] (read-out: logD) and in data set [5] (read-out: logD) was 1.3 throughout. In addition, the Papp in data set [3] amounted to 4.8 ×10⁻⁶ cm/s. The hepatic extraction ratio at 1 µM in data set [6] was determined as 0.71. Also, the logP in data set [7] (read-out: logP) came out at 2.4.

With `O=C(NCCO)c1ccc2[nH]cc(C(=O)c3ccccc3)c2c1`, the thermodynamic solubility at 24 h in data set [1] was 15 µg/mL (≈ 48.6 µM); in data set [4] it was 39 µg/mL (≈ 126 µM); in data set [8] it was 18 µg/mL (≈ 58.4 µM). Moreover, the logD in data set [2] and in data set [5] was 1.3 in each case. The Papp in data set [3] was found to be 0.01 ×10⁻⁶ cm/s. The hepatic extraction ratio at 1 µM in data set [6] came out at 0.53. The compound further yielded a logP in data set [7] of 0.6.

As for `O=C(NCCc1c[nH]c2ccccc12)c1ccc2[nH]cc(C(=O)c3ccccc3)c2c1`, the figures for the thermodynamic solubility at 24 h in data set [1], in data set [4] and in data set [8] were 1 µg/mL (≈ 2.45 µM), below 1 µg/mL and below 1 µg/mL, respectively. Moreover, the values for the logD in data set [2] and in data set [5] (read-out: logD) were 3.3 and 2.8, respectively. For the same compound, the Papp in data set [3] was below 0.01 ×10⁻⁶ cm/s. Further, the hepatic extraction ratio at 1 µM in data set [6] stood at 0.84. Moreover, the logP in data set [7] is listed as 2.8.

Consider `Cn1cc(C(=O)c2ccccc2)c2cc(C(=O)NCCO)ccc21`, for which the solubility (thermodynamic) at 24 h in data set [1] was found to be 45 µg/mL (≈ 140 µM); in data set [4], 53 µg/mL (≈ 164 µM); in data set [8], 66 µg/mL (≈ 205 µM). Moreover, the logD in data set [2] (read-out: logD) and in data set [5] (read-out: logD) was 1.6 in each case. For the same compound, in data set [3], the Papp is 0.5 ×10⁻⁶ cm/s. For the same compound, the hepatic extraction ratio at 1 µM in data set [6] was below 0.23. The logP in data set [7] (read-out: logP) worked out at 1.3.
